Measured values: ChEMBL document CHEMBL1143603, “Identification and characterization of novel benzil (diphenylethane-1,2-dione) analogues as inhibitors of mammalian carboxylesterases” (J Med Chem, 2005)

Tests used:
[1] = molecular target: Acetylcholinesterase (Homo sapiens, UniProt P22303); assay: Inhibition constant against human Acetylcholinesterase (hAcChE) using acetylthiocholine (AcTCh) as substrate
[2] = molecular target: T1, Cocaine esterase (Homo sapiens, UniProt O00748); assay: Inhibition constant against human intestinal carboxylesterase 2 (hiCE) using nitrophenyl acetate (o-NPA) as substrate
T1 sequence (O00748 whole entry): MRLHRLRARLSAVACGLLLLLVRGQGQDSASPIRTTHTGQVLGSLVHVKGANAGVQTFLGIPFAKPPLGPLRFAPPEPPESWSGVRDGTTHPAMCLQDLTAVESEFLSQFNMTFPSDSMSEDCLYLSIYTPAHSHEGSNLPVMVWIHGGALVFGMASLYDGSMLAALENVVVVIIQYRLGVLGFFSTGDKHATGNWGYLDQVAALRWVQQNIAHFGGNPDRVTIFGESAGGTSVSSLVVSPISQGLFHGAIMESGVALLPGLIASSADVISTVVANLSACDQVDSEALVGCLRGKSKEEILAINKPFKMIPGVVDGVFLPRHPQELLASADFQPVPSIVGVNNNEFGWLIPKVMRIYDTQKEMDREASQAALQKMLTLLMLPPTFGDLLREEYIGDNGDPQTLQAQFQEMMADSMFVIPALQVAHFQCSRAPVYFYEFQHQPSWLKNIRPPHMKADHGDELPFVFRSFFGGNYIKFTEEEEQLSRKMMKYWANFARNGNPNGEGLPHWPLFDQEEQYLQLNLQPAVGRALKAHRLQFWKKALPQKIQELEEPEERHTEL

[3] = molecular target: T2, Liver carboxylesterase 1 (Oryctolagus cuniculus, UniProt P12337); assay: Inhibition constant against rabbit liver carboxylesterase (rCE) using nitrophenyl acetate (o-NPA) as substrate
T2 sequence (P12337 whole entry): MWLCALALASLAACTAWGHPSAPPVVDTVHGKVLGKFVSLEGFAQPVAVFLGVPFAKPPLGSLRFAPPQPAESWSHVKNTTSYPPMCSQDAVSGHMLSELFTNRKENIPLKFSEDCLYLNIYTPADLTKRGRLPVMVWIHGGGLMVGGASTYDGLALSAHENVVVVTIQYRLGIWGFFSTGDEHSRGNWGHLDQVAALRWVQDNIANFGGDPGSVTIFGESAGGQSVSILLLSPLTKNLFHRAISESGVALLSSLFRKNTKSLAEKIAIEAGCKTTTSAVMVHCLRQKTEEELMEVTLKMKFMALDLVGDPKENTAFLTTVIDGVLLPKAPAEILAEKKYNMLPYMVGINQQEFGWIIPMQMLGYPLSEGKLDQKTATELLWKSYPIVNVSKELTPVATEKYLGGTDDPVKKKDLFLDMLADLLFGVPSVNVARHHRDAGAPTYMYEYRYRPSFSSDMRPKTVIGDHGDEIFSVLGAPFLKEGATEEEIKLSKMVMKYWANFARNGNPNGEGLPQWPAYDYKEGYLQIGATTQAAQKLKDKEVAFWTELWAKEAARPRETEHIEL
Procedure, shortened: (§1)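 Pure rCE prepared per earlier work. Spectrophotometric multiwell assay with 3mM o-NPA. Inhibitor and substrate were dispensed first, then enzyme was added. A420 was read every 15 s for 5 min and compared with no-inhibitor wells. Inhibitor range started at 1 pM. Duplicates, with 50 µM BNPP and DMSO/no-enzyme controls. Ki came from a partially competitive inhibition equation fit.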

[4] = molecular target: T3, Liver carboxylesterase 1 (Homo sapiens, UniProt P23141); assay: Inhibition constant against human liver carboxylesterase 1 (hCE1) using nitrophenyl acetate (o-NPA) as substrate
T3 sequence (P23141 whole entry): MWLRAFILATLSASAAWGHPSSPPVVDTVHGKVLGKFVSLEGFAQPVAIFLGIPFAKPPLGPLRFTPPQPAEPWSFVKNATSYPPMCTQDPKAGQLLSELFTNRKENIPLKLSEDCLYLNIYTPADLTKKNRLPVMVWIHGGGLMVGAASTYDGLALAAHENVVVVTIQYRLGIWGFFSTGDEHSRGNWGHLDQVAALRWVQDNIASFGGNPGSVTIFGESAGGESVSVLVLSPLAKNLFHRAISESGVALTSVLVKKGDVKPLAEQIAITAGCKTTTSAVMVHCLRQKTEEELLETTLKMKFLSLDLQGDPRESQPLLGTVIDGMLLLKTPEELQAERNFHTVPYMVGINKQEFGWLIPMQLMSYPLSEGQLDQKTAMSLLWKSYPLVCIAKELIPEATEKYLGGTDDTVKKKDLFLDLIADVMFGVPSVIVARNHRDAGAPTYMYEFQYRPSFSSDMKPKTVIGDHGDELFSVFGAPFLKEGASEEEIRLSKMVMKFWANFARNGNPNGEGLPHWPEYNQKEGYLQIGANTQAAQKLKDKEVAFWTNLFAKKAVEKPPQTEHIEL

[5] = molecular target: Cholinesterase (Homo sapiens, UniProt P06276); assay: Inhibition constant against human Butyrylcholinesterase (hBuChE) using butyrylthiocholine (BuTCh) as substrate
[6] = molecular target: T2, Liver carboxylesterase 1; assay: Inhibition constant against rabbit liver carboxylesterase using CPT-11
Procedure, shortened: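 Purified rabbit CE was used with CPT-11 as the substrate. CPT-11 and SN-38 were quantified by HPLC with fluorescence detection.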

[7] = molecular target: T2, Liver carboxylesterase 1; assay: Inhibition constant against rabbit liver carboxylesterase using 4-MUA (4-methylumbelliferone acetate)
Procedure, shortened: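 Pure enzyme (hCE1 or rabbit CE) was incubated with 0.75 mM 4-methylumbelliferone acetate in 50 mM Hepes, pH 7.4. 4-Methylumbelliferone release was read fluorimetrically (excitation 365 nm, emission 460 nm) over 1 min, where the rate was linear. Inhibitor dilution series were run, and Ki was obtained by fitting fractional inhibition to a partially competitive inhibition equation.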

[8] = molecular target: T3, Liver carboxylesterase 1; assay: Inhibition constant against human liver carboxylesterase 1 using o-NPA (nitrophenyl acetate)
Procedure, shortened: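 Purified hCE1 was assayed in multiwell plates with 3 mM o-nitrophenyl acetate, with enzyme added last. Absorbance change at 420 nm was read every 15 s for 5 min and compared with no-inhibitor wells. Inhibitor concentrations started at 1 pM, and assays were run in duplicate with 50 µM BNPP and DMSO/no-enzyme controls. Ki came from fitting to a partially competitive inhibition equation.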

[9] = molecular target: T2, Liver carboxylesterase 1; assay: Inhibition constant against rabbit liver carboxylesterase using o-NPA (nitrophenyl acetate); procedure, shortened: as §1
[10] = molecular target: T3, Liver carboxylesterase 1; assay: Inhibition constant against human liver carboxylesterase 1 using 4-MUA (4-methylumbelliferone acetate)
Procedure, shortened: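 Pure enzyme (hCE1 or rabbit CE) was incubated with 0.75 mM 4-methylumbelliferone acetate in 50 mM Hepes, pH 7.4. Inhibitor dilution series were run, and Ki was obtained by fitting fractional inhibition to a partially competitive inhibition equation.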

Sequence of Acetylcholinesterase (P22303 whole entry): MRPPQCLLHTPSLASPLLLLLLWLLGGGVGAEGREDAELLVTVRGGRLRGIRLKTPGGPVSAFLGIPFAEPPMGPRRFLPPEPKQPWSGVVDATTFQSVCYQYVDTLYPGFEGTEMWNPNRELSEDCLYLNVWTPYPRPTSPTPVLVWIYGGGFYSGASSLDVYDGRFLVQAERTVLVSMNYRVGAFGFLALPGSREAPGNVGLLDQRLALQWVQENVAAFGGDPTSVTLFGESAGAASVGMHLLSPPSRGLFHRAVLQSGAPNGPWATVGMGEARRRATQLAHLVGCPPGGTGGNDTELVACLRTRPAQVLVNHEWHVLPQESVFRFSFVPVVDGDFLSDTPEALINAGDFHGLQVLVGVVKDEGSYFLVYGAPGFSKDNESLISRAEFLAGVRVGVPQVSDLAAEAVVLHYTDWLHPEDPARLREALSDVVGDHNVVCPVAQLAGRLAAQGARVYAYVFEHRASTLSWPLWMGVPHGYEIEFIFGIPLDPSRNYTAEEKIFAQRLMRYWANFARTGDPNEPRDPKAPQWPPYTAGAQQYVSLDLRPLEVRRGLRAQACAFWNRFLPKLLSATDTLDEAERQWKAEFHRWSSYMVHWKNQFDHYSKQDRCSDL
Sequence of Cholinesterase (P06276 whole entry): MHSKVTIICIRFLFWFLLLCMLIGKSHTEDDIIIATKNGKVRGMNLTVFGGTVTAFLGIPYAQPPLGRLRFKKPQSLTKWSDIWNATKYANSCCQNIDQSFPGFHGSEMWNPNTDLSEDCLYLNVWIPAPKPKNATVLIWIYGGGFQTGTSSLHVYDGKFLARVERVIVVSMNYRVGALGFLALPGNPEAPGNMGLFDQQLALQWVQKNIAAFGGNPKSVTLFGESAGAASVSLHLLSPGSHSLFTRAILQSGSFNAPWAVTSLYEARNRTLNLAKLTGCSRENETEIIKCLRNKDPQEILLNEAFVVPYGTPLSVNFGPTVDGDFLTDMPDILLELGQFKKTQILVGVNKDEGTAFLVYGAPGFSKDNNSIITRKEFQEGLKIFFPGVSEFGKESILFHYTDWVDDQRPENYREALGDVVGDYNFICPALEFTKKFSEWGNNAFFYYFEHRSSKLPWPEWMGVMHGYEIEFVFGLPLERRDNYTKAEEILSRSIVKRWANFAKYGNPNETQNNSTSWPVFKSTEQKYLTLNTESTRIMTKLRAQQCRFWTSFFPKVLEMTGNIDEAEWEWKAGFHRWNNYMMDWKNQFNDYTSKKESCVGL

| Ki [9] | SMILES | Ki [1] | Ki [2] | Ki [3] | Ki [4] | Ki [5] | Ki [6] | Ki [7] | Ki [8] | Ki [10] |
| --- | --- | --- | --- | --- | --- | --- | --- | --- | --- | --- |
|  | OC(c1ccccc1)C(O)c1ccccc1 (stereo not given) | > 100 µM | > 100 µM | > 100 µM | > 100 µM | > 100 µM |  |  |  |  |
|  | O=C1C=CC(=O)C=C1 [BENZOQUINONE] | 0.955 µM | > 100 µM | > 100 µM | > 100 µM | 2.05 µM |  |  |  |  |
|  | CC(=O)C(=O)c1ccccc1 | > 100 µM |  | 4.93 µM | 5.27 µM | > 100 µM |  |  |  |  |
|  | O=C(c1ccccc1)C(O)c1ccccc1 (stereo not given) [BENZOIN] |  |  | > 100 µM |  |  |  |  |  |  |
|  | O=C(C(=O)c1ccc(C(=O)C(=O)c2ccccc2)cc1)c1ccccc1 |  |  | 0.0061 µM |  |  | 0.0141 µM | 0.0021 µM |  |  |
| 0.0095 µM | O=C(C(=O)c1ccc(Cl)cc1)c1ccc(Cl)cc1 |  |  | 0.0095 µM | 0.182 µM |  | 0.043 µM | 0.0013 µM | 0.182 µM | 0.0016 µM |
|  | O=C1CCCC(=O)C1 | > 100 µM | > 100 µM | > 100 µM | > 100 µM | > 100 µM |  |  |  |  |
|  | O=S(=O)(Cc1ccccc1)Cc1ccccc1 | > 100 µM | > 100 µM | > 100 µM | > 100 µM | > 100 µM |  |  |  |  |
|  | CCC(=O)C(C)=O [2,3-PENTANEDIONE] | > 100 µM | > 100 µM | > 100 µM | > 100 µM | > 100 µM |  |  |  |  |
|  | O=S(=O)(Cc1ccccc1)c1ccccc1 [BENZYLSULFONYLBENZENE] | > 100 µM | > 100 µM | > 100 µM | > 100 µM | > 100 µM |  |  |  |  |
|  | CN(C)c1ccc(C(=O)C(=O)c2ccc(N(C)C)cc2)cc1 |  |  | 2.15 µM |  |  |  |  |  |  |
|  | O=C1C(=O)C(Cl)=C(Cl)C(Cl)=C1Cl | 1.67 µM | 0.875 µM | 1.03 µM | 5.44 µM | 3.2 µM |  |  |  |  |
|  | COc1ccc(C(=O)C(O)c2ccc(OC)cc2)cc1 (stereo not given) | > 100 µM | > 100 µM | 13.9 µM | > 100 µM | > 100 µM |  |  |  |  |
|  | Cc1ccc(C(=O)C(=O)c2ccccc2)cc1[N+](=O)[O-] |  |  | 0.0119 µM |  |  | 0.0241 µM | 0.004 µM | 0.295 µM | 0.0075 µM |
|  | CC(=O)CCC(=O)c1ccccc1 | > 100 µM | > 100 µM | > 100 µM | > 100 µM | > 100 µM |  |  |  |  |
|  | [O-][S+](Cc1ccccc1)Cc1ccccc1 | > 100 µM | > 100 µM | > 100 µM | > 100 µM | > 100 µM |  |  |  |  |
|  | O=C(O)c1ccc(C(=O)c2ccccc2)cc1 | > 100 µM | > 100 µM | > 100 µM | > 100 µM | > 100 µM |  |  |  |  |
|  | CC(=O)CC(C)=O | > 100 µM | > 100 µM | > 100 µM | > 100 µM | > 100 µM |  |  |  |  |
|  | O=C(c1ccccc1)c1ccccc1 [BENZOPHENONE] |  | > 100 µM | > 100 µM | > 100 µM | > 100 µM |  |  |  |  |
